Measurements collected from several papers.
Compare with care: the assays were run in different laboratories.
Target: Mitogen-activated protein kinase kinase kinase kinase 3 (MAP4K3, Homo sapiens, UniProt Q8IVH8)
One construct used (Q8IVH8 1-894): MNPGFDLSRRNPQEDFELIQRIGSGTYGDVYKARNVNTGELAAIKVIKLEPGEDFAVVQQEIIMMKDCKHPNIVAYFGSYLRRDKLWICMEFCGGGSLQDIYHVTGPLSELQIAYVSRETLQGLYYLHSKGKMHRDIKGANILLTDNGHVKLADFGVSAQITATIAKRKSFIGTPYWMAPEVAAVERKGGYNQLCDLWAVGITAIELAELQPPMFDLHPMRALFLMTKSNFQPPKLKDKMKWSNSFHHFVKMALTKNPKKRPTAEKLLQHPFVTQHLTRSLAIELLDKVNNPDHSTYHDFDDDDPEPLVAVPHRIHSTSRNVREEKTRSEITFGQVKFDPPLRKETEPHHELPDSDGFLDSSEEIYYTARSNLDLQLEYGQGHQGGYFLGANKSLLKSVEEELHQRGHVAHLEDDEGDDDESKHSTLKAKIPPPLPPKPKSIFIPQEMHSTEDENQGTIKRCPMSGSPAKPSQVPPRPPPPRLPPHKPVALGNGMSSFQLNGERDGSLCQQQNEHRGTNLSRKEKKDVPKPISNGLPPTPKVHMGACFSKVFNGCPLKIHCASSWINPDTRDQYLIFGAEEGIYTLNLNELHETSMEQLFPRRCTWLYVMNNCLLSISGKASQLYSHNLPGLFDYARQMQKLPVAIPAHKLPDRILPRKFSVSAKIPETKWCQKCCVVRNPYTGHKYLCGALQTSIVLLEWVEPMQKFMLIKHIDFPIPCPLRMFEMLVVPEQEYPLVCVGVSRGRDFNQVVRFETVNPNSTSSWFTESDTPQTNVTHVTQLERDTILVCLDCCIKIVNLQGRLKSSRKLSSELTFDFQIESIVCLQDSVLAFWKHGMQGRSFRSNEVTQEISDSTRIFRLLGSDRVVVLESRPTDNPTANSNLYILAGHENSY

SMILES	effect on	method	concentration	remaining binding [%]
CN(c1nccc(-c2cnn3ncccc23)n1)C1CC1	binding	–	1 µM	100
O=C(NCCCN1CCOCC1)c1ccc(Nc2nccc(-c3cc4ccccc4s3)n2)cc1	binding	competition with immobilised ligand	1 µM	65
Nc1cnc(N2CCc3cc(S(=O)(=O)Nc4c(F)cc(Cl)cc4F)cc(N4CCCC4=O)c32)nc1	cell-free assay	competition with immobilised ligand	1 µM	93
O=C(Nc1c[nH]nc1C(=O)NC1CCNCC1)c1cc(F)cc(F)c1	binding	competition with immobilised ligand	1 µM	74
CN(C)c1nccc(-c2cnn3ncccc23)n1	binding	–	1 µM	100
O=C(Nc1cccnn1)N1CC(C/C=C/c2cncc(Oc3ccc(C(F)(F)F)cn3)n2)C1	cell-free assay	competition with immobilised ligand	1 µM	100
COc1cnc(Nc2cccc(S(N)(=O)=O)c2)nc1N1CCN(c2ccccc2)CC1	binding	competition with immobilised ligand	1 µM	98
CCN1CCN(Cc2ccc(C(=O)Nc3ccc(C)c(Oc4ccc5c(c4)CC(=O)N5)c3)cc2C(F)(F)F)CC1	binding	competition with immobilised ligand	1 µM	76
c1cncc(-c2cccc(Nc3nccc(NC4CCCCC4)n3)c2)c1	binding	competition with immobilised ligand	10 µM	83
CCS(=O)(=O)c1cc2cc(C[C@@](O)(CC(C)(C)c3ccc(F)cc3C(N)=O)C(F)(F)F)[nH]c2cn1	cell-free assay	competition with immobilised ligand	1 µM	82
N[C@@H]1CCN(c2nccc(-c3cnn4ncccc34)n2)C1	binding	–	1 µM	76
CN([C@@H]1CCc2c(CC(=O)O)c3cc(S(C)(=O)=O)ccc3n2C1)S(=O)(=O)c1ccc(F)cc1	cell-free assay	competition with immobilised ligand	1 µM	100
F[C@@H]1CCN(c2nccc(-c3cnn4ncccc34)n2)C1	binding	–	1 µM	100
CNC(=O)[C@@H]1CC[C@@H](n2c(-c3ccc4cnccc4c3)nc3ccc(C(=O)NCc4cccc(C(N)=O)c4)cc32)C1	binding	competition with immobilised ligand	1 µM	100
O=C(Nc1cccnn1)N1CCC(=Cc2cccc(Oc3ccc(C(F)(F)F)cn3)c2)CC1	cell-free assay	competition with immobilised ligand	1 µM	100
O=C(c1ccc(Nc2ncc(Cl)c(-c3ccc(Cl)s3)n2)cc1)N1CCC(N2CCCC2)CC1	binding	competition with immobilised ligand	1 µM	50
Cc1cnn2ncc(-c3ccnc(N(C)C)n3)c2c1	binding	–	1 µM	100
Cc1c(C(=O)O)cc(-c2ccc(C3CCNCC3)cc2)c2ccc(-c3ccc(C(F)(F)F)cc3)cc12	binding	competition with immobilised ligand	1 µM	100
O=C(c1ccc(Nc2ncc(Cl)c(-c3cc4ccccc4s3)n2)cc1)N1CCC(N2CCCC2)CC1	binding	competition with immobilised ligand	1 µM	40
C[C@H]1CCN(c2nccc(-c3cnn4ncccc34)n2)C1	binding	–	1 µM	100
